# Reference: ChEMBL document CHEMBL2163247, “Multitargeted drug development: Discovery and profiling of dihydroxy substituted 1-aza-9-oxafluorenes as lead compounds targeting Alzheimer disease relevant kinases” (Bioorg Med Chem Lett, 2012)
# Active and inactive are the calls of the source. No cut-off for these calls is given here.
# Assays:
# [1] = Inhibition of CDK4/Cyclin D
# In short: (§1)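 Ki values were calculated from measured IC50 values of kinase inhibition.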
# [2] = molecular target: Cyclin-dependent kinase 5/CDK5 activator 1 (Homo sapiens, UniProt Q00535); test: Inhibition of CDK5/p25; format: protein-complex assay; in short: as §1
# Sequence of Cyclin-dependent kinase 5/CDK5 activator 1 (Q00535 whole entry): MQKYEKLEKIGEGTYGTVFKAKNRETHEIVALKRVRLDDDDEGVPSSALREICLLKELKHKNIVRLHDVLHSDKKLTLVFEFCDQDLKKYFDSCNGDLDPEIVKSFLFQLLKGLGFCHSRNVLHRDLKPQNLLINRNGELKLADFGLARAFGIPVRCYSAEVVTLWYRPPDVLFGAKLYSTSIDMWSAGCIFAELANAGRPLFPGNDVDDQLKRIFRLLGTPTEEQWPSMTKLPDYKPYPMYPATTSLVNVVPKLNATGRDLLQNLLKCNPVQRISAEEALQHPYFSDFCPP
# Sequence of Cyclin-dependent kinase 5/CDK5 activator 1 (Q15078 whole entry, further chain): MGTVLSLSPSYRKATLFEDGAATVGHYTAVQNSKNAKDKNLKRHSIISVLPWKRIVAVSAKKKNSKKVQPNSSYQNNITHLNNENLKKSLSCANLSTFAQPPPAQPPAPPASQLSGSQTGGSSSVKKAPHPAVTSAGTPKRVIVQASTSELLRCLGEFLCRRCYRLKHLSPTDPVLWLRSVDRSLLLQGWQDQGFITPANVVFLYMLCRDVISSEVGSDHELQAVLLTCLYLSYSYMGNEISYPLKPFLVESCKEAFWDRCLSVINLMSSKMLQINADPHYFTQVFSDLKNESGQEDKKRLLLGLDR
# [3] = molecular target: Glycogen synthase kinase-3 beta (Homo sapiens, UniProt P49841); test: Inhibition of GSK3beta; in short: as §1
# Sequence of Glycogen synthase kinase-3 beta (P49841 whole entry): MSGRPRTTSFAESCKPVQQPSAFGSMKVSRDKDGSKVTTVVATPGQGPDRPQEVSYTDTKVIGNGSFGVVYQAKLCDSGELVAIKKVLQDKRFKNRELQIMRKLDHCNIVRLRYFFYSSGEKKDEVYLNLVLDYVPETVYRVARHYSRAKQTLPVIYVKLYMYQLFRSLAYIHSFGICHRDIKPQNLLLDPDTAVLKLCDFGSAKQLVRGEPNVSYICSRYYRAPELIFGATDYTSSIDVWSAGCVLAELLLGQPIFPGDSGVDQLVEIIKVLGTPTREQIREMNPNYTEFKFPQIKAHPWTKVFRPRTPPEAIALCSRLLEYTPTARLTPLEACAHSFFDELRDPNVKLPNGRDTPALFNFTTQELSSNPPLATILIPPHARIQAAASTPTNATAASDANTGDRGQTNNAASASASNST
# N2a [4] = test: Cytotoxicity against mouse N2A cells up to 90 uM by MTT assay; format: cell-based
# In short: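 N2A cells were treated at up to 90 µM. MTT was added in triplicate to a final 1 mg/mL for 2 h. Medium was removed, formazan taken up in DMSO plus glycine buffer (0.1 M glycine, pH 10.5, 0.1 M NaCl), and absorbance read at 550 nm. Cells lysed with 1% Triton X-100 set 100% death; untreated cells served as reference.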
# N2a [5] = test: Cytotoxicity against mouse N2A cells up to 90 uM by LDH assay; format: cell-based
# In short: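 Membrane integrity in N2A cells was read as extracellular lactate dehydrogenase activity, at compound concentrations up to 90 µM. Absorbance was read at 492 nm 20 min after adding the reagent mixture and compared with compound-free cells.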
# [6] = molecular target: Protein kinase C alpha type (Homo sapiens, UniProt P17252); test: Inhibition of PKCalpha
# [7] = molecular target: Protein kinase C gamma type (Homo sapiens, UniProt P05129); test: Inhibition of PKCgamma
# [8] = molecular target: T1, Protein kinase C epsilon type (Homo sapiens, UniProt Q02156); test: Inhibition of PKCepsilon
# T1 sequence (Q02156 whole entry): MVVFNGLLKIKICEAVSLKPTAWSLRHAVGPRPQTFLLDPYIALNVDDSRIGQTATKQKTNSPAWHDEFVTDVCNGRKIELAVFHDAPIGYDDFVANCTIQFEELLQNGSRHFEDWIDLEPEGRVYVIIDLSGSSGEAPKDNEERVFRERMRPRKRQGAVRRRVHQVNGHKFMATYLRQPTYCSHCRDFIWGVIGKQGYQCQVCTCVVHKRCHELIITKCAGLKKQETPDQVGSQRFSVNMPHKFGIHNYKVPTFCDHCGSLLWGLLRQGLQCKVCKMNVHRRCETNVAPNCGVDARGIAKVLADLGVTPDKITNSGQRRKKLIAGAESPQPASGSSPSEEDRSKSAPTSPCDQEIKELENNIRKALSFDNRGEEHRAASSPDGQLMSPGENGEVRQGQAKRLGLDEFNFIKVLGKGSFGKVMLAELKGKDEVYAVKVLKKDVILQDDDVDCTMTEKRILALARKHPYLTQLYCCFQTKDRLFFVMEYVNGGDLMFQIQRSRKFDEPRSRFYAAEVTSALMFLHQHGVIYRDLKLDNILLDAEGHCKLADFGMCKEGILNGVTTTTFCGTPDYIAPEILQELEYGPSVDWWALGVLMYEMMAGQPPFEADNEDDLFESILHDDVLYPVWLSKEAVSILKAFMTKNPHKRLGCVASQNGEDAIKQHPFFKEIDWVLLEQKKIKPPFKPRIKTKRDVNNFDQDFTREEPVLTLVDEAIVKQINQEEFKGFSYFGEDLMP
# [9] = molecular target: T2, Protein kinase C iota type (Homo sapiens, UniProt P41743); test: Inhibition of PKCiota
# T2 sequence (P41743 whole entry): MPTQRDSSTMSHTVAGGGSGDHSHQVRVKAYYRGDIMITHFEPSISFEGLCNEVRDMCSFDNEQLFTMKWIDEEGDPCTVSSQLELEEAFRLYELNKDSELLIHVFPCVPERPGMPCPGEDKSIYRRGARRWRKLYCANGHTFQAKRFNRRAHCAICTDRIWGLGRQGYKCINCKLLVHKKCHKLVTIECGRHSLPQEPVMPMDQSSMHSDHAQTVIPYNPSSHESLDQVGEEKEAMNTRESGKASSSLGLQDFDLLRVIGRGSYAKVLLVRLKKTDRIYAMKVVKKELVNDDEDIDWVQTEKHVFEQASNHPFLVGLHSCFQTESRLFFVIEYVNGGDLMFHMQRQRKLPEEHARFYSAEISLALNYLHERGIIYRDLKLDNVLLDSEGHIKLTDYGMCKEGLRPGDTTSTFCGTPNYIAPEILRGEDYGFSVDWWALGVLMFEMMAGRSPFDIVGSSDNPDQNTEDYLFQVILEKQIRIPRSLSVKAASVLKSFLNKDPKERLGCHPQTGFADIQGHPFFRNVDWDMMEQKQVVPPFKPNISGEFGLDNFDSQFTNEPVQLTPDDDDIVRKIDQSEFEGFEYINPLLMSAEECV
# [10] = molecular target: Vascular endothelial growth factor receptor 2 (Homo sapiens, UniProt P35968); test: Inhibition of VEGFR2
# [11] = molecular target: Receptor tyrosine-protein kinase erbB-2 (Homo sapiens, UniProt P04626); test: Inhibition of ERBB2
# Angiopoietin-1 receptor = Angiopoietin-1 receptor (Homo sapiens, UniProt Q02763); test: Inhibition of TIE2
# Sequence of Angiopoietin-1 receptor (Q02763 whole entry): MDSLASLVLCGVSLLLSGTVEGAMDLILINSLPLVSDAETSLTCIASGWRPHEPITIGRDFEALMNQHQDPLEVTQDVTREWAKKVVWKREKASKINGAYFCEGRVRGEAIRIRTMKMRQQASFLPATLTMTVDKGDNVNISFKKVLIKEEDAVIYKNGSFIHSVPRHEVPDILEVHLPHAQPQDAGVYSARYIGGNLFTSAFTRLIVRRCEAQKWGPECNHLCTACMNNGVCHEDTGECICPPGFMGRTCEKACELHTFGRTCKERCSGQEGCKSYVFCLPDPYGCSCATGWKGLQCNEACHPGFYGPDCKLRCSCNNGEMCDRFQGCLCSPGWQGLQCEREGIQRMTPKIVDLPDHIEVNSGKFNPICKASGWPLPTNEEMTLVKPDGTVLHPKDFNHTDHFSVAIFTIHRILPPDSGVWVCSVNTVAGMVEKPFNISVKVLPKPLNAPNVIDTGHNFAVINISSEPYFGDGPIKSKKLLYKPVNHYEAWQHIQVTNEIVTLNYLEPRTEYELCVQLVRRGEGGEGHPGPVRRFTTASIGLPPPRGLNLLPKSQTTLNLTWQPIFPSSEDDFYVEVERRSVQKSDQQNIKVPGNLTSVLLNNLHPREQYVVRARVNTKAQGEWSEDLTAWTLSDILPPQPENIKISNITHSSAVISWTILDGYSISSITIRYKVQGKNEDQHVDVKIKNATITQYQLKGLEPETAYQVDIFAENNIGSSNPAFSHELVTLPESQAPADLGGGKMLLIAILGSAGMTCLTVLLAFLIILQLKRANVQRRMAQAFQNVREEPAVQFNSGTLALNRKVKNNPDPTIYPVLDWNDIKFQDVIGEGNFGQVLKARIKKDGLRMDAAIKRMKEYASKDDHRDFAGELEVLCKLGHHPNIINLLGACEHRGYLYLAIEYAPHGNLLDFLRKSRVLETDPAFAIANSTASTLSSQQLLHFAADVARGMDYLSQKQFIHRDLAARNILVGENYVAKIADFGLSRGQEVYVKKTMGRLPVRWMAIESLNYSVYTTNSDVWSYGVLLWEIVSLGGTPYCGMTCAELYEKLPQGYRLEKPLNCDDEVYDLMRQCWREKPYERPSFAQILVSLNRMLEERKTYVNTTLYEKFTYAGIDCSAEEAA
# CDK6/cyclin D1 = CDK6/cyclin D1 (Homo sapiens, UniProt Q00534); test: Inhibition of CDK6/Cyclin D1; format: protein-complex assay
# Wee1-like protein kinase = Wee1-like protein kinase (Homo sapiens, UniProt P30291); test: Inhibition of WEE1
# [12] = molecular target: Casein kinase I isoform alpha (Homo sapiens, UniProt P48729); test: Inhibition of Ck1alpha1
# Sequence of Casein kinase I isoform alpha (P48729 whole entry, canonical isoform): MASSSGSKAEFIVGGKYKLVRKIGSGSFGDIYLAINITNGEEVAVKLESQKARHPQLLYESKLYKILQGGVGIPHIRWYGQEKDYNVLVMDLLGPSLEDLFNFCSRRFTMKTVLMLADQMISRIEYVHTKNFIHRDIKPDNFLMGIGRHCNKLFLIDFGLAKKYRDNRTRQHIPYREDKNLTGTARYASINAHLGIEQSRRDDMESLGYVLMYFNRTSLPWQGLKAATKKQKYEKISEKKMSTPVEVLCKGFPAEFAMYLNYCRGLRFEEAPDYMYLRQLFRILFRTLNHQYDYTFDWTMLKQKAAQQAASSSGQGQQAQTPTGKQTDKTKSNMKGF
# [13] = molecular target: Cdk5-Cdk5r1 complex (Mus musculus) (UniProt P49615+P61809); test: Inhibition of CDK5/p25-mediated Tau S202/T205 phosphorylation in mouse N2A cells at 2.6 to 24 uM after 16 hrs by immunoblot analysis; format: cell-based
# Sequence of Cdk5-Cdk5r1 complex (Mus musculus) (P49615 whole entry, looked up): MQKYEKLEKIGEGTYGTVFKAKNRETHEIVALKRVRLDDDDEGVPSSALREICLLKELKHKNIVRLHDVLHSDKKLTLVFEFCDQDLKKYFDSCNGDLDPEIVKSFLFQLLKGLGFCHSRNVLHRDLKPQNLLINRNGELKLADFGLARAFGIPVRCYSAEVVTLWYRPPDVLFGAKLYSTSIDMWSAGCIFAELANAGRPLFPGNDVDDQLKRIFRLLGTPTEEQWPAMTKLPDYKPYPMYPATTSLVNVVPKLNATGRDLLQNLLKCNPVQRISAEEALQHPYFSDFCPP
# Sequence of Cdk5-Cdk5r1 complex (Mus musculus) (P61809 whole entry, looked up): as the sequence (Q15078 whole entry, further chain) above, with V68A, N76S, T79A, G121V, V133I counted along it
# In short: (§2)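 Mouse N2A cells stably transfected with a 3-repeat tau construct were grown 24 h in DMEM/HAMs F-12 (pH 7.4), 5% FBS, 2 mM L-glutamine and gentamicin (37 °C, 5% CO2). They were then exposed 16 h to inhibitor diluted from a 25 mM DMSO stock (final DMSO ≤0.4%, also in controls). Lysate proteins were run on 8% SDS–PAGE, blotted to PVDF, and probed for phospho-Ser202/Thr205 tau.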
# [14] = molecular target: Glycogen synthase kinase-3 beta (Mus musculus) (UniProt Q9WV60); test: Inhibition of GSK3beta-mediated Tau S202/T205 phosphorylation in mouse N2A cells at 2.6 to 24 uM after 16 hrs by immunoblot analysis; format: cell-based; in short: as §2
# Sequence of Glycogen synthase kinase-3 beta (Mus musculus) (Q9WV60 whole entry, looked up): as the sequence (P49841 whole entry) above, with T390P, T392A, A400T, T402A counted along it
# [15] = molecular target: Cyclin-dependent kinase 2/cyclin E (Homo sapiens, UniProt P24941); test: Inhibition of CDK2/Cyclin E; format: protein-complex assay; in short: as §1
# [16] = molecular target: Cyclin-dependent kinase 1/cyclin B1 (Homo sapiens, UniProt P06493); test: Inhibition of CDK1/Cyclin B; format: protein-complex assay; in short: as §1
# Sequence of Cyclin-dependent kinase 1/cyclin B1 (P06493 whole entry): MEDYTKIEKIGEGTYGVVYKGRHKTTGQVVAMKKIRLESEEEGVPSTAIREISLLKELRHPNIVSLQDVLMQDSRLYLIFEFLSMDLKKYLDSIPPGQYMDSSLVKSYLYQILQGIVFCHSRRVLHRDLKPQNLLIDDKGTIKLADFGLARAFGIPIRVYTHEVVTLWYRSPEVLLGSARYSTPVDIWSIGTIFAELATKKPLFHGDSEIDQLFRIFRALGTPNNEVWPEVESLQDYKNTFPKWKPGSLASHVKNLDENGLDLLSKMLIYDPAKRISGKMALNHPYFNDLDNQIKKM
# Sequence of Cyclin-dependent kinase 1/cyclin B1 (P14635 whole entry, further chain): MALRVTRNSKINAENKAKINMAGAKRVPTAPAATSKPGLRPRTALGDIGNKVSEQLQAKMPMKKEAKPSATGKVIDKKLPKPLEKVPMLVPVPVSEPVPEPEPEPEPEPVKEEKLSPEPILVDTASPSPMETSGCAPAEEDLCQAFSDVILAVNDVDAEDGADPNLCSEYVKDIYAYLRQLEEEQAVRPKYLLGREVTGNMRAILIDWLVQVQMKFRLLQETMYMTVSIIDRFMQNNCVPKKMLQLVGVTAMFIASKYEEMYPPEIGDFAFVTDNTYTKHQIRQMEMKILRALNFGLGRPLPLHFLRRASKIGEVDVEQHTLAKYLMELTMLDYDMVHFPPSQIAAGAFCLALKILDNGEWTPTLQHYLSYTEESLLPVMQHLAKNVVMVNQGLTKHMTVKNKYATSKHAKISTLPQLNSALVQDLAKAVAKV
Ki [1] [µM],Ki [2] [µM],Ki [3] [µM],Ki [15] [µM],Ki [16] [µM],Structure (SMILES),also measured
18.5,0.11,0.02,0.6,0.01,Oc1ccc2oc3ncc(O)c(-c4ccccc4)c3c2c1,Activity (N2a [4]): Non-toxic; Activity (N2a [5]): Non-toxic; Ki [6]: > 1000 µM; Ki [7]: > 1000 µM; Ki [8]: > 1000 µM; Ki [9]: > 1000 µM; Ki [10]: > 1000 µM; Ki [11]: > 1000 µM; Ki (Angiopoietin-1 receptor): > 1000 µM; Ki (CDK6/cyclin D1): 773 µM; Ki (Wee1-like protein kinase): > 1000 µM; Ki [12]: > 1000 µM; inhibition [13]: Active; inhibition [14]: Active
36.6,> 1000,5.8,6.4,2.3,Oc1ccc2oc3ncc(OCc4ccccc4)c(-c4ccccc4)c3c2c1,–
–,2.1,1.6,–,0.09,Oc1cc2c(oc3ncc(OCc4ccccc4)c(-c4ccccc4)c32)c2ccccc12,–
> 1000,> 1000,> 1000,> 1000,> 1000,COc1ccc2oc3ncc(OC)c(-c4ccccc4)c3c2c1,–
–,25.3,5.8,–,1.3,Cc1cc2oc3ncc(OCc4ccccc4)c(-c4ccccc4)c3c2cc1O,–
–,0.07,0.01,–,0.7,Oc1cnc2oc3c4ccccc4c(O)cc3c2c1-c1ccccc1,–
144,> 1000,> 1000,> 1000,> 1000,COc1ccc2oc3ncc(O)c(-c4ccccc4)c3c2c1,–
> 1000,26.1,0.02,> 1000,> 1000,COc1ccc2oc3ncc(OCc4ccccc4)c(-c4ccccc4)c3c2c1,–

Structure (SMILES),Ki [1] [µM],Ki [2] [µM],Ki [3] [µM],Ki [15] [µM],Ki [16] [µM],also measured
COc1cnc2oc3ccc(O)cc3c2c1-c1ccccc1,93.6,> 1000,14.8,24,5.3,–
